Columns and labels:
Plasmodium falciparum [1] = test: Antimalarial activity against chloroquine-sensitive Plasmodium falciparum D10 as LDH reporter activity; format: functional, organism-based
Procedure, shortened: (§1)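 Asynchronous P. falciparum cultures (1–1.5% parasitaemia, 1% final hematocrit) exposed to serial dilutions for 72 h at 37 °C under 1% O2/5% CO2/94% N2. Compounds dissolved in water or DMSO, diluted in medium (final DMSO <1%). Growth read as pLDH activity (OD650, modified Makler method). IC50 given as mean ± SD of at least three experiments in duplicate.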

Plasmodium falciparum [2] = test: Relative selectivity against Plasmodium falciparum D10 as IC50 ratio compared to chloroquine; format: functional
Procedure, shortened: (§2)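 Asynchronous P. falciparum cultures (D-10 or W-2; 1–1.5% parasitaemia, 1% haematocrit) incubated 72 h at 37 °C under 1% O2/5% CO2/94% N2 with serial drug dilutions (water or DMSO, final DMSO <1%). Growth read as pLDH activity at OD650. Chloroquine IC50 divided by compound IC50 within each experiment, ratios averaged.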

Plasmodium falciparum [3] = test: Antimalarial activity against chloroquine-resistant Plasmodium falciparum W2 as LDH activity; format: functional, organism-based; procedure, shortened: as §1
Plasmodium falciparum [4] = test: Relative selectivity against Plasmodium falciparum W2 as IC50 ratio compared to chloroquine; format: functional; procedure, shortened: as §2
[5] = Ratio of IC50 for chloroquine-resistant Plasmodium falciparum W2 to IC50 for chloroquine-sensitive Plasmodium falciparum D10; format: functional
[6] = Cytotoxicity against HMEC1 cells by MTT assay; format: cell-based; details: Homo sapiens, HMEC-1
Procedure, shortened: (§3)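 Human cell lines (SV40-immortalized microvascular endothelial HMEC-1 in MCDB 131 with 10% FCS, EGF, hydrocortisone, glutamine, Hepes; K562 in RPMI 1640 with 10% FCS, glutamine) exposed to serial compound dilutions 72 h at 37 °C, 5% CO2. MTT added 3 h; formazan dissolved in SDS/DMF buffer pH 4.7, read 550 nm (ref 650 nm). IC50 for 50% growth inhibition.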

[7] = Cytotoxicity against mouse WEHI13 cells by MTT assay; format: cell-based
Procedure, shortened: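 Murine WEHI clone 13 fibrosarcoma cells in RPMI 1640 with 10% FCS and glutamine, treated with serial compound dilutions 72 h at 37 °C, 5% CO2. MTT added for 3 h, formazan solubilized in SDS/DMF lysing buffer pH 4.7, absorbance 550 nm against 650 nm reference. IC50 is dose giving 50% growth inhibition.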

K562 = test: Cytotoxicity against human K562 cells by MTT assay; format: cell-based; procedure, shortened: as §3

SMILES | IC50 (Plasmodium falciparum [1]) | Ratio IC50 (Plasmodium falciparum [2]) | IC50 (Plasmodium falciparum [3]) | Ratio IC50 (Plasmodium falciparum [4]) | Ratio IC50 [5] | IC50 [6] | IC50 [7] | IC50 (K562)
Cc1c(CN2CCCC2)cc(-c2ccc(Cl)cc2)n1Nc1ccnc2cc(Cl)ccc12 | 0.0307 µM | 0.8 | 0.0496 µM | 15.8 | 1.6 | 7.18 µM | 2.06 µM | 
Oc1cc(Nc2ccnc3cc(Cl)ccc23)ccc1CNCC12CCCN1CCC2 | 0.0819 µM | 0.4 | 0.077 µM | 2.2 | 0.9 |  |  | 
Cc1cc(CN2CCCC2)c(C)n1Nc1ccnc2cc(Cl)ccc12 | 0.0807 µM | 0.2 | 0.336 µM | 0.7 | 4.2 |  |  | 
CCN(CC)Cc1cc(-c2ccccc2)n(Nc2ccnc3cc(Cl)ccc23)c1C | 0.0427 µM | 0.7 | 0.0592 µM | 9.9 | 1.4 | 16.7 µM | 4.38 µM | 3.62 µM
Clc1ccc2c(Nc3ccc(CNC[C@@H]4CCCN5CCCC[C@H]45)c(Cl)c3)ccnc2c1 | 0.0236 µM | 1.8 | 0.0288 µM | 28 | 1.2 | 5.52 µM | 2.77 µM | 
Cc1c(CN2CCCC2)cc(-c2ccccc2)n1Nc1ccnc2cc(Cl)ccc12 | 0.0429 µM | 0.7 | 0.14 µM | 4.2 | 3.3 | 12.9 µM | 3.88 µM | 2.92 µM
CCN(CC)CCCC(C)Nc1ccnc2cc(Cl)ccc12 (stereo not given) [CHLOROQUINE] |  |  |  |  |  | > 32 µM | > 38 µM | 29 µM
Cc1cc(CNC(C)(C)C)c(C)n1Nc1ccnc2cc(Cl)ccc12 | 0.0486 µM | 0.3 | 0.255 µM | 0.9 | 5.3 |  |  | 
Oc1cc(Nc2ccnc3cc(Cl)ccc23)ccc1CNC[C@@H]1CCCN2CCCC[C@H]12 | 0.0085 µM | 2.8 | 0.0143 µM | 22 |  | 7.94 µM | 4.43 µM | 
CCN(CC)Cc1cc(C)n(Nc2ccnc3cc(Cl)ccc23)c1C | 0.069 µM | 0.2 | 0.193 µM | 1.2 | 2.8 |  |  | 
Cc1c(CNCC[C@@H]2CCCN3CCCC[C@H]23)cc(-c2ccccc2)n1Nc1ccnc2cc(Cl)ccc12 | 0.154 µM | 0.2 | 0.776 µM | 0.8 | 5 | 14.6 µM | 7.22 µM | 2.61 µM
Cc1cc(CNC[C@@H]2CCCN3CCCC[C@H]23)c(C)n1Nc1ccnc2cc(Cl)ccc12 | 0.0707 µM | 0.4 | 0.0534 µM | 3.1 | 0.8 | 5.4 µM | 5.51 µM | 
CCN(CC)Cc1ccc(Nc2ccnc3cc(Cl)ccc23)cc1O [ISOQUINE] | 0.0237 µM | 1.3 | 0.0302 µM | 17.6 | 1.3 |  |  | 
Oc1cc(Nc2ccnc3cc(Cl)ccc23)ccc1CNCCC12CCCN1CCC2 | 0.0903 µM | 0.3 | 0.153 µM | 2.1 | 1.7 |  | 12.2 µM | 
Cc1cc(CNCC23CCCN2CCC3)c(C)n1Nc1ccnc2cc(Cl)ccc12 | 0.222 µM | 0.1 | 0.358 µM | 0.5 | 1.6 |  |  | 
CCN(CC)Cc1cc(-c2ccc(Cl)cc2)n(Nc2ccnc3cc(Cl)ccc23)c1C | 0.0261 µM | 0.9 | 0.0425 µM | 18.5 | 1.6 | 5.81 µM | 1.45 µM | 
Cc1c(CNC(C)(C)C)cc(-c2ccccc2)n1Nc1ccnc2cc(Cl)ccc12 | 0.0635 µM | 0.4 | 1.18 µM | 0.7 | 18.5 |  |  | 
Cc1c(CNC[C@@H]2CCCN3CCCC[C@H]23)cc(-c2ccccc2)n1Nc1ccnc2cc(Cl)ccc12 | 0.0365 µM | 0.8 | 0.515 µM | 1.1 | 14.1 | 13.5 µM | 7.44 µM | 1.68 µM

Reference: ChEMBL document CHEMBL1155029, “Novel amodiaquine congeners as potent antimalarial agents” (Bioorg Med Chem, 2008)
